# Assay outcomes: PubChem BioAssay, The Scripps Research Institute Molecular Screening Center
# In the library only some 1.9% were active in any assay of this set; here they are far more common.
# CHRM4 antagonist = CHRM4 antagonism in calcium assay; P08173; CHO-hM4 cells, ACh EC80, Fluo-8 calcium fluorescence; inhibition, % at 3 µM; 360,000 tested, 0.73% active;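 active = inhibition above its plate's cutoff, the mean inhibition of sample wells plus 3 SD, cut at about 27% in these data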;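 also: 0% = acetylcholine EC80 with DMSO and 100% = DMSO without agonist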
# CHRM4 agonist = CHRM4 agonism in calcium assay; activation, % at 3 µM; CHO-K1 hM4/Gqi5, Fluo-8 calcium fluorescence; vehicle 0%, full acetylcholine response 100%; 360,000 tested, 0.14% active; P08173;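 active = activation above the run mean over all test wells plus 3 SD, cut at about 32% in these data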;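 also: peak over basal fluorescence ratio per well then scaled between controls; 0% = DMSO wells and 100% = acetylcholine at EC100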
# CHRM4 PAM = potentiates acetylcholine response at human M4 receptor. AID 624126. 360,000 tested, 0.4% active. P08173. CHO-K1 hM4/Gqi5, Fluo-8 calcium fluorescence, ACh EC20; 0% = ACh EC20, 100% = maximal ACh. activation, % at 3 µM;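 active = activation above its plate's cutoff, the mean activation of sample wells plus 3 SD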
# M5 ag = CHRM5 agonism in calcium assay; P08912; CHO-K1 hM5 cells, Fluo-8 calcium fluorescence; 0% DMSO wells, 100% maximal acetylcholine response; activation, % at 3 µM; 360,000 tested, 0.19% active;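 active = activation above the run's mean over test compounds plus 3 SD, cut at about 23% in these data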;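 also: signal is peak over basal fluorescence ratio across the kinetic read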
# Target sequence (P08912 whole entry, looked up): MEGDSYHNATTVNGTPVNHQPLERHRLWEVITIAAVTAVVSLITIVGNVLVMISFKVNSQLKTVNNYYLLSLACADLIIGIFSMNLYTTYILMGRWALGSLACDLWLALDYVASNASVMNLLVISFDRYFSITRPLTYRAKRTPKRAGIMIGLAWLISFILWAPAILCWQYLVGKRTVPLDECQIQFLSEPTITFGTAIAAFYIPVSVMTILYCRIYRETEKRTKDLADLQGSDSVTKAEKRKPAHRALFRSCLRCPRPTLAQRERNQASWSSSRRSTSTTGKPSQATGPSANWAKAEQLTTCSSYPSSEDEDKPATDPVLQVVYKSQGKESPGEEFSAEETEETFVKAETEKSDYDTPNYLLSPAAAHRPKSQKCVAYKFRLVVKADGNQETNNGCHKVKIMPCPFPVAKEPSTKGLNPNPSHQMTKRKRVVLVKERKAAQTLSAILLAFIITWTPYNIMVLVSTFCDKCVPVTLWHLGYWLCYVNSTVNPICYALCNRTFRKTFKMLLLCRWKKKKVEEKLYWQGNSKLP
# CHRM5 antagonist = antagonists of human muscarinic M5 receptor (CHRM5); P08912; CHO-hM5 cells, Fluo-8 calcium fluorescence, ACh EC80; 360,000 tested, 0.59% active; AID 624040; inhibition, % at 3 µM;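 active = inhibition above a per-plate cutoff, the mean of that plate's test compounds plus 3 SD, cut at about 27% in these data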;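 also: 0% = acetylcholine EC80 with DMSO and 100% = DMSO without agonist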
# CHRM5 PAM = CHRM5 positive allosteric modulation. P08912. CHO-K1 hM5, Fluo-8 calcium, ACh EC20 PAM; 0% = ACh EC20, 100% = ACh EC100. activation, % at 3 µM. 360,000 tested, 0.3% active;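 active = activation above the run cutoff, the mean activation of all test compounds plus 3 SD, cut at about 18% in these data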
#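 Assay system – human M5 receptor in CHO-K1 cells · Read-out – % activation, ACh-normalized · Technique – Fluo-8 calcium fluorescence · Dosing – single-point, 3 µM nominal · Incubation – Fluo-8 loading 80 min at 37 °C plus 30 min room temperature · Repeats – singlicate, one well per test compound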
# An asterisk follows results filed as active.
SMILES,CHRM4 antagonist,CHRM4 agonist,CHRM4 PAM,M5 ag,CHRM5 antagonist,CHRM5 PAM
CCCC(=O)N1CCCC1(C)C(=O)Nc1ccc2nc(C)ccc2c1 (stereo unspecified),7,1,8,0,4,-5
COc1ccc(C(=O)OCC[N+]2(C)CCOCC2)cc1,-16,1,10,-9,8,6
Cc1cc(OCCCC(=O)Nc2cccc(-n3cnnn3)c2)ccc1Cl,13,19,-14,6,27*,-17
CCCCC(=O)N1CCN(c2nc3ccc(Cl)cc3s2)CC1,2,15,23*,0,5,-8
O=C1N=c2ccccc2=C1c1sc(NS(=O)(=O)c2ccccc2)nc1O,0,-1,28*,-2,4,8
CCC(C)N1CC(=O)N2C(c3ccc(OC)cc3OC)c3[nH]c4ccccc4c3C[C@H]2C1=O (stereo partly specified),-3,3,-1,-3,3,-2
CC(C)C[C@H]1CNC(=O)C(=O)N1C[C@@H]1CCCN1C[C@H](Cc1ccc(O)cc1)N1C[C@H](Cc2ccccc2)N(CC2CCCCC2)C(=O)C1=O,37*,-1,0,-3,7,-11
CC(C)(C)c1ccc(NC(=O)c2cc[n+]([O-])cc2)cc1,0,1,1,-2,17,0
O=C(OCn1ncc(Cl)c(Cl)c1=O)c1cccc(C(F)(F)F)c1,58*,3,-17,-4,20,3
O=C(c1cc(-c2ccccc2)nc2ccccc12)N1CCN(C2CCS(=O)(=O)C2)CC1 (stereo unspecified),-6,17,-5,1,1,-9
CC(=O)NC(c1ccccc1)c1cc([N+](=O)[O-])c2cccnc2c1O (stereo unspecified),-5,1,6,3,-13,22*
NC(Cc1ccc(Cl)cc1)c1csc(Nc2ccc(-c3ccccc3)nn2)n1 (stereo unspecified),18,38*,-1,7,8,4
Cc1cccc(Nc2nc(NCC3CCCO3)nc(N)c2[N+](=O)[O-])c1 (stereo unspecified),15,2,24*,-2,16,7
O=C(Nc1ccc(Cl)cc1)Nc1cc([N+](=O)[O-])ccc1F,8,4,-6,1,3,-1
O=C(CN1CCCC1)N1c2ccccc2C=Cc2ccccc21,51*,1,-22,-14,49*,-34
COc1ccc(CNC(=O)Cn2nc(Cc3cccnc3)c3ccccc3c2=O)cc1,-5,2,0,2,-2,-1
Cc1ccc(Nc2nc(N)nc(N)c2N=O)cc1Cl,-3,11,18,45*,6,-4
O=C(/C=C/c1ccccc1)NC(NC(=S)Nc1cc(Cl)ccc1Cl)C(Cl)(Cl)Cl (stereo unspecified),15,11,-8,2,51*,-16
Cc1c(C(c2cc3c(cc2Br)OCO3)c2c(C)n(C)n(-c3ccccc3)c2=O)c(=O)n(-c2ccccc2)n1C,44*,-1,-28,-3,-5,0
COC(=O)[C@H]1[C@@H](C)N(Cc2ccccc2)C(=O)N[C@H]1c1cccc(C(F)(F)F)c1,-11,4,12,5,-4,19*
O=C(NC(=S)Nc1ncc(Br)cc1Br)c1ccccc1,-12,-1,5,-1,-2,-1
CC(=O)c1ccc(N2CCN(S(=O)(=O)c3ccc4c5c3CC(=O)N5CC(C)S4)CC2)cc1 (stereo unspecified),-15,13,-6,1,-12,7
COc1cccc(/C=C/C(=O)OCC(=O)Nc2ccc3c(c2)OCCO3)c1,-9,1,11,1,7,-5
FC(F)Oc1ccc(NC(=S)NC2CCCCCCC2)cc1,6,16,-8,1,34*,-12
CCOc1ccc(NC(=O)C2CCN(C(=O)C3CC(=O)N(c4ccc(C)cc4)C3)CC2)cc1 (stereo unspecified),-8,1,19*,-3,-2,2
SMILES,CHRM4 antagonist,CHRM4 agonist,CHRM4 PAM,M5 ag,CHRM5 antagonist,CHRM5 PAM
COc1ccc(N2CCN(C(=O)C3(S(=O)(=O)c4ccc(C)cc4)CC3)CC2)cc1,-9,2,-4,0,-15,23*
Cc1cc(C)n(-c2nc(Nc3ccccc3)nc(-n3nc(C)cc3C)n2)n1,17,-1,1,1,-5,5
O=C(NN1C(=O)C2C(c3ccccc3)C=CC(c3ccccc3)C2C1=O)c1cccc(Br)c1 (stereo unspecified),16,20,-17,-7,37*,-20
Cc1ccc(Nc2ccc(NCc3ccccc3)nn2)cc1C,3,12,-13,-2,-4,-10
CCN(c1ccccc1)S(=O)(=O)c1ccc(Cl)c(C(=O)N2CCCC2)c1,8,1,-2,2,-4,2
O=C1NC2(CCCCCC2)N=C1c1ccc(Br)cc1,35*,0,17,4,-9,3
CCOC(=O)N1CCN(CCC(=O)Nc2ccc(Br)c(C)c2)CC1,1,8,-15,2,1,-6
O=C(Oc1ccc(Br)cc1C(=S)N1CCCC1)c1ccccc1F,-11,1,-6,-5,9,-11
CC(C(=O)O)c1ccc(N2Cc3ccccc3C2=O)cc1 (stereo unspecified),40*,1,-14,-1,9,-17
COCCc1ccc(OC2(C)CCN(Cc3cccc(OCOC)c3)C2)cc1 (stereo unspecified),2,1,-5,-2,9,-3
Cc1cnc(NC(=O)CSc2ncc(-c3ccccc3)n2Cc2ccco2)s1,-4,10,0,26*,8,-28
O=C1NC2c3ccccc3C(=O)N2c2c1cnn2-c1ccccc1 (stereo unspecified),-4,2,18*,-1,-5,3
CCN(CC)c1ccc(/C=N/Nc2nn[nH]n2)cc1,-5,0,0,2,-11,19*
COc1ccc(Cc2[nH]n3c(=O)c(Cl)c(C)nc3c2-c2ccccc2)cc1,-6,2,10,-1,-3,3
COc1ccc(/C=C2\CCc3c2nc2ccccc2c3C(=O)O)cc1OC,-18,4,6,5,0,-9
Cc1ccc(CC2(C)C(=O)Nc3c(Cl)ccc(Cl)c32)cc1 (stereo unspecified),3,-2,-10,-2,6,-13
